For assay [1], the target named is T1, Phospholipase D1 (Mus musculus) (UniProt Q9Z280).
T1 sequence (whole entry): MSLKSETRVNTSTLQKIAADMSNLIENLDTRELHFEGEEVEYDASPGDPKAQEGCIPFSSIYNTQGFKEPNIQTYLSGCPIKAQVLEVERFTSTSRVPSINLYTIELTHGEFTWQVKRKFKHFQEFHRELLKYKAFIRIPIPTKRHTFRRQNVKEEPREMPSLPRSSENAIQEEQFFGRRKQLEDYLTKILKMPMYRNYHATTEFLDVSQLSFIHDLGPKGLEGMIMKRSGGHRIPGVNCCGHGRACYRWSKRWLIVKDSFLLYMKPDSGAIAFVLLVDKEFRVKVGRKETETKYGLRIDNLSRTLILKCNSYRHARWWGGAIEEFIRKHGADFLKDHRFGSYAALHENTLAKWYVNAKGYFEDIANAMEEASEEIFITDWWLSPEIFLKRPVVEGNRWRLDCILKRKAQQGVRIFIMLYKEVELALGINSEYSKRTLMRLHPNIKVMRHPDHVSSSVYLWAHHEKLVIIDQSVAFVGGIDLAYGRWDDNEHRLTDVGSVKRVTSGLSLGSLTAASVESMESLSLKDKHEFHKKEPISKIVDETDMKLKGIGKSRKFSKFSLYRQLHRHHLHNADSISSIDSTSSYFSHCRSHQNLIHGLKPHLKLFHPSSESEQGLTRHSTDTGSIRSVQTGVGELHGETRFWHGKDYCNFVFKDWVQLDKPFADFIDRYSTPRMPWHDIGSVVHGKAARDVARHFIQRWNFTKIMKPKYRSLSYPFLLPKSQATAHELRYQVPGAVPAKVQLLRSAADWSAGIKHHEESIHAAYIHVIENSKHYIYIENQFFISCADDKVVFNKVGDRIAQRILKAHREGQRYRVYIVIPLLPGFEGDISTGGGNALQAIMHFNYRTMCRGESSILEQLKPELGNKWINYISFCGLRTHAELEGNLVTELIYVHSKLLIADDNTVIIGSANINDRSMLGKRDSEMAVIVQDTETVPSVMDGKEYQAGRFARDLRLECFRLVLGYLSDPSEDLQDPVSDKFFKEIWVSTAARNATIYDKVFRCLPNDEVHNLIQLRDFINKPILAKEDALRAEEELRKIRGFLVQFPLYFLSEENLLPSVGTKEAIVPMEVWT
Kind of assay: In vivo inhibition of PLD1 in male C57BL/6 mouse allografted with mouse Lewis lung carcinoma cell line assessed as increase in calreticulin expression at 10 mg/kg, po by immunofluorescence analysis. The class given is functional, organism-based.

Assay [2] deals with A549. Nature of the assay: Induction of apoptosis in human A549 cells assessed as increase in caspase-3 activity measured up to 48 hrs in presence of gemcitabine […]. The class given is functional, cell-based. A digest of the protocol: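 A549 cells given compound, gemcitabine, or both. Apoptosis assessed by PI staining, annexin V flow cytometry, cleaved PARP immunoblot, and caspase-3 activity. For caspase-3: drugs at 10 μM for 48 h, then 1 μM NucView 488 substrate for 30 min, with 1 μM Hoechst 33342, read by plate fluorescence.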

Assay [3] has as its target T1, Phospholipase D1 (Mus musculus). Kind of assay: In vivo inhibition of PLD1 in male C57BL/6 mouse allografted with mouse Lewis lung carcinoma cell line assessed as increase in CD8+T cell population at 10 mg/kg, po by immunofluorescence analysis. In kind it is functional, organism-based. A digest of the protocol: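 Same LLC syngeneic C57BL/6 model, 10 mg/kg PO every other day for 3 weeks. Tumor tissues were stained by immunofluorescence for CD80+ and CD163+ cells, CD8+ T cells, and CD4+/IL-17+ and Treg populations. Nuclei were counterstained with 1 μM Hoechst 33342 and imaged by confocal microscopy.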

The subject of assay [4] is Mus musculus. Kind of assay: In vivo inhibition of KRAS activation in male C57BL/6 mouse allografted with mouse Lewis lung carcinoma cell line assessed as decrease in Akt phosphorylation at 10 mg/kg, po. In kind it is functional, organism-based.
Assay [5] has as its system A549. Kind of assay: Inhibition of cell invasion in human A549 cells measured after 24 hrs by crystal violet staining based light microscopic analysis. In kind it is functional.
Assay [6] deals with T2, Phospholipase D1 (Homo sapiens) (UniProt Q13393).
T2 sequence (whole entry): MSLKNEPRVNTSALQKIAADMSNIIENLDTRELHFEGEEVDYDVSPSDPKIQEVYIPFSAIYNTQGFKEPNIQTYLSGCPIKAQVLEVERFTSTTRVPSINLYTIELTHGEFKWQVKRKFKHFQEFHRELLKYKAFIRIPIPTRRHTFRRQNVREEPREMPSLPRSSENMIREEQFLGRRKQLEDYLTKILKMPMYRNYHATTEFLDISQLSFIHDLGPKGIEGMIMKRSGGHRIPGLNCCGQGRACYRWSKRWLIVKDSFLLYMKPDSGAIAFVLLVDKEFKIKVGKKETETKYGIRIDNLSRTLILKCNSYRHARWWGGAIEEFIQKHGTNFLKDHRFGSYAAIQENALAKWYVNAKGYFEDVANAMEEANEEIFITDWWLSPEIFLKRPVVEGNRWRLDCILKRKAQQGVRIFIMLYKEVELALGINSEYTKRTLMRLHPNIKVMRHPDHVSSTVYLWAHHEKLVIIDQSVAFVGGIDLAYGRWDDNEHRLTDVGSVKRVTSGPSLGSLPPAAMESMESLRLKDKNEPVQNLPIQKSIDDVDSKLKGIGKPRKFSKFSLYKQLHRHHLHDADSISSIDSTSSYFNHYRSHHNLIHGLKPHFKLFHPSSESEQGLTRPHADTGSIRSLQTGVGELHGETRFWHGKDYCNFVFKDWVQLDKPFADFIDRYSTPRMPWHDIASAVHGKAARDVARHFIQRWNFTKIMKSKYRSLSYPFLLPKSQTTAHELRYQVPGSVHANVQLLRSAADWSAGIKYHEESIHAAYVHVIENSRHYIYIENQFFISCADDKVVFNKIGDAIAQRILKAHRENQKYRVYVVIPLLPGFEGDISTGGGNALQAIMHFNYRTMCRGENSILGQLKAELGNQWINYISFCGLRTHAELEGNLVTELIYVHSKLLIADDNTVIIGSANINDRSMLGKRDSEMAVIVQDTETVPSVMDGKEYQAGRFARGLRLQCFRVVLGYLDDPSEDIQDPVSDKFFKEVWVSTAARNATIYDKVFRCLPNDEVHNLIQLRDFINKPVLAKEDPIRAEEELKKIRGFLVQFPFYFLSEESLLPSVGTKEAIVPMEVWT
Nature of the assay: Binding affinity to PLD1 in human A549 cells assessed as protection against pronase E-mediated proteolysis at 2 to 20 uM incubated for 1 hr by DARTS assay. The class given is cell-based. As to conditions: dose 2-20 µM. In short, it runs like this:
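A549 lysates made in buffer with protease and phosphatase inhibitors. Lysates were incubated with compound for 1 h at room temperature, then digested with Pronase for 10 min at RT. Digestion was quenched in SDS loading buffer by boiling 5 min. PLD1 and β-tubulin were detected by immunoblot.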

Assay [7] deals with Mus musculus. Kind of assay: In vivo inhibition of KRAS activation in male C57BL/6 mouse allografted with mouse Lewis lung carcinoma cell line assessed as decrease in RAS level at 10 mg/kg, po. In kind it is functional, organism-based.
For assay [8], the system named is Calu-6. Nature of the assay: Cytotoxicity against human Calu-6 cells assessed as inhibition of cell growth incubated for 48 hrs by WST-1 assay. In kind it is functional, cell-based. The following applies: Calu-6, 48 h. (Tetrazolium assays rely on reduction of a dye to a coloured formazan, in cell work by metabolically active cells.)

The structures appear in SMILES notation. The source made the active and inactive calls. The calls are words filed in the database; no cut-off is given here.

The source of these data is ChEMBL document CHEMBL6134796, “Development and Evaluation of Indole-Based Phospholipase D Inhibitors for Lung Cancer Immunotherapy” (J Med Chem, 2025).

The IC50 is the concentration at which inhibition is half-maximal.

For the compound `O=C(CCc1c[nH]c2ccccc12)Nc1cc(C(F)(F)F)cc(C(F)(F)F)c1`, the inhibition result in assay [1], in assay [3], in assay [4], in assay [5] and in assay [7] was “Active” in each case. Besides, the outcome in assay [2] and in assay [6] was Active. Also, the IC50 in assay [8] was found to be 19 µM.
